Results on 5 compounds are retold here after ChEMBL document CHEMBL1135999, “Discovery of N-isoxazolyl biphenylsulfonamides as potent dual angiotensin II and endothelin A receptor antagonists” (J Med Chem, 2002).

The source made the active and inactive calls. No cut-off for these calls is given here. Some results are limits rather than exact numbers.

Data set [1] is described as follows: A dose of 10(umol/kg) was administered orally to rat and Tmax value was determined (mean+/-SD). To be noted: in vivo, po. It counts as ADME, organism-based. In outline: (§1)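 Male rats dosed at 10 µmol/kg, iv or po (n = 6 per route). Plasma exposure followed to give AUC0-∞, clearance, Vss, t1/2 and MRT (iv), and Cmax, Tmax, t1/2, MRT, AUC and oral bioavailability (po). Values reported as mean ± SD.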

Data set [2] is described as follows: Pharmacokinetic parameter MRT value determined in rat at a dose of 10(umol/kg) following peroral administration (mean+/-SD). The following applies: in vivo, po. It counts as ADME, organism-based. The gist of the method: as §1
Data set [3] is described as follows: half life was determined in rat at a dose of 10 (umol/kg) following peroral administration (mean+/-SD). It counts as ADME, organism-based. The following applies: in vivo, po. In outline:
as §1

Data set [4] in a line: A dose of 10 (umol/kg) was administered pre orally to rat and plasma concentration was reported (mean+/-SD). It counts as ADME, organism-based. More on the design: dose 10 umol/kg, route oral. To be noted: po. The gist of the method: as §1
Data set [5] is described as follows: Pharmacokinetic parameter Volume of distribution was determined in rat following i.v. administration of a dose of 10 (umol/kg) (mean+/-SD). In kind it is ADME, organism-based. The following applies: in vivo, iv, read-out: Vss. In outline: as §1
Data set [6] deals with Rattus norvegicus. Description: Compound was tested for its activity in bET-1 pressor test following oral administration. It counts as functional. In outline: (§2)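 Conscious normotensive rats challenged iv with big ET-1 (1.0 nmol/kg). A control response was obtained after vehicle. Compound was then given orally, and bET-1 was re-injected iv at 15, 105 and 195 min after dosing. Mean blood pressure followed up to 3 h, with area over curve used as read-out; n = 4 per dose.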

Data set [7] is described as follows: Pharmacokinetic parameter MRT value was determined in rat at a dose of 10(umol/kg) following intravenous administration (mean+/-SD). In kind it is ADME, organism-based. The following applies: in vivo. In outline: as §1
The nature of data set [8]: Pharmacokinetic parameter Area under curve reported following peroral administration at a dose of 10 (umol/kg) (mean+/-SD). It counts as ADME. To be noted: po. In outline: as §1
For data set [9], the system named is Rattus norvegicus. Description: Compound was tested for its activity in Ang II pressor test following oral administration. In kind it is functional. In outline: (§3)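 Conscious normotensive rats carrying carotid artery and jugular vein catheters. […] Compound was given by oral gavage, and rats were rechallenged with Ang II at intervals up to 240 min. Percent inhibition taken from the maximum blood pressure rise before versus after drug; n = 4 per dose.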

For data set [10], the system named is Rattus norvegicus. Description: (§4) Compound was tested for its activity in Ang II pressor test following intravenous administration. It counts as ADME, organism-based.
Data set [11] deals with Rattus norvegicus. Kind of data set: Compound was tested for its activity in bET-1 pressor test following intravenous administration. In kind it is functional.
The nature of data set [12]: A dose of 10(umol/kg) was administered orally to rat and % bioavailability was determined. It counts as ADME, organism-based. To be noted: in vivo, po, read-out: Bioavailabiility. In outline:
as §1

The nature of data set [13]: Pharmacokinetic parameter Area under curve reported following intravenous administration at a dose of 10 (umol/kg) (mean+/-SD). In kind it is ADME. The gist of the method:
as §1

A short description of data set [14]: Pharmacokinetic parameter Plasma clearance determined after intravenous administration at a dose of 10 (umol/kg) (mean+/-SD). It counts as ADME, organism-based. In outline: as §1
Data set [15] is described as follows: half life was determined in rat at a dose of 10 (umol/kg) following intravenous administration (mean+/-SD). In kind it is ADME, organism-based. The following applies: in vivo. In outline: as §1
Data set [16] deals with Rattus norvegicus. Described as §4. It counts as functional.
In data set [17] the target is T1, Type-1 angiotensin II receptor B (Rattus norvegicus, UniProt P29089).
T1 sequence (P29089 whole entry): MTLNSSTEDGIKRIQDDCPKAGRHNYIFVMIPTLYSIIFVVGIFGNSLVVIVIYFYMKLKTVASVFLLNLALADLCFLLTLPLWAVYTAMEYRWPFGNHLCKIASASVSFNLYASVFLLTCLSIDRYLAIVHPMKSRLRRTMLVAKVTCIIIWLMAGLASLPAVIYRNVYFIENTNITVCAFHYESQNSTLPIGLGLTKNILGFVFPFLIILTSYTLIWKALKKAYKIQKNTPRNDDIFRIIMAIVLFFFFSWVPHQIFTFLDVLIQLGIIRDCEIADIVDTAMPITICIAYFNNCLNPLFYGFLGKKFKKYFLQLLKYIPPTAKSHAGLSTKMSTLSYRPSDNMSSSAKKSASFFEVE
Description: Compound was evaluated for its binding affinity towards rat Angiotensin II receptor, type 1. In outline: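 Rat aortic smooth muscle cells grown 48 h to 90% confluency in HEPES-buffered DMEM with 10% FCS. Assayed in DMEM with 0.1% BSA and 0.01% sodium azide, using 0.2 nM [125I]-Sar-Ile-angiotensin II and increasing compound. Nonspecific binding defined with 10 µM Ang II. Incubated 2 h at room temperature with shaking, washed with cold PBS, lysed in 1% Triton X-100, gamma-counted. IC50 obtained by curve fitting.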

Data set [18] relates to Rattus norvegicus. Description: Compound was tested for its activity in bET-1 pressor test following oral administration; NE = No effect. In kind it is functional, organism-based. The gist of the method:
as §2

The test system of data set [19] is Rattus norvegicus. Description: Compound was tested for its activity in bET-1 pressor test following intravenous administration; NE = No effect. It counts as functional, organism-based.
The target of data set [20] is T2, Type-1 angiotensin II receptor (Homo sapiens, UniProt P30556).
T2 sequence (P30556 whole entry): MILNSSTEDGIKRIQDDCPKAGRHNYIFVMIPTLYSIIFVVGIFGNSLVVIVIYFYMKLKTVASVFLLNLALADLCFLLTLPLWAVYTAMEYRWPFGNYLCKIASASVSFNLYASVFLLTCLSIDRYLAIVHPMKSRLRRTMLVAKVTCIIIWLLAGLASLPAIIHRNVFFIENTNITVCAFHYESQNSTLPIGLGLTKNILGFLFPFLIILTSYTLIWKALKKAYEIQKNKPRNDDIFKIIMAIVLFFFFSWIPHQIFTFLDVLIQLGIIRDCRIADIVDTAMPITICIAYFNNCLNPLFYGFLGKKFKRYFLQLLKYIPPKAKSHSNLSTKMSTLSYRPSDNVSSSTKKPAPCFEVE
Description: Compound was evaluated for inhibitory activity against human Angiotensin II receptor, type 1. The gist of the method:
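Human recombinant AT1 receptor membranes in 50 mM Tris-HCl pH 7.4 with 10 mM MgCl2, 1 mM EDTA and 0.1% BSA. Incubated with 0.2 nM [125I]-Sar-Ile-angiotensin II and increasing compound concentrations, 60 min at 37 °C. Nonspecific binding defined with 10 µM angiotensin II. Bound and free label separated, then gamma-counted.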

The target of data set [21] is T3, Endothelin-1 receptor (Homo sapiens, UniProt P25101).
T3 sequence (P25101 whole entry): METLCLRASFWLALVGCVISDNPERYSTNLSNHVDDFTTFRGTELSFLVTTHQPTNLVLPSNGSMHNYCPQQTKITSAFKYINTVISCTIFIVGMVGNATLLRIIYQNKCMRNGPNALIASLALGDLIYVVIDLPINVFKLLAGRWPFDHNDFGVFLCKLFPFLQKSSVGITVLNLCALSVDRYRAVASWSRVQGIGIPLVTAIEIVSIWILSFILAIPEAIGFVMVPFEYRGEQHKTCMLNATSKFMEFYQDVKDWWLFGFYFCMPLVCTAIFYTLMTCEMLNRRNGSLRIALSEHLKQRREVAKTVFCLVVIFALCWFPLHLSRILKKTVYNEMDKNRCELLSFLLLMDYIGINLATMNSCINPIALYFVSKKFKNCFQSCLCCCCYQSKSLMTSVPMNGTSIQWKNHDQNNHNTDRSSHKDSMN
Description: Compound was evaluated for its binding affinity towards human Endothelin A receptor. In outline:
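CHO-K1 cells expressing human ETA receptor, seeded 1.8×10^4 cells/well 24 h before assay. Binding run in 50 mM Tris pH 7.4 with 1% BSA and 2 µM phosphoramidon, using 0.25 nM [125I]-ET-1 and competing drug. Nonspecific binding defined with 500 nM ET-1. Incubated 4 h at 4 °C with shaking, washed, cells dissolved in 0.5 N NaOH, gamma-counted.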

Data set [22] deals with Rattus norvegicus. Description: Compound was tested for its activity in Ang II pressor test following oral administration; NE = No effect. It counts as functional, organism-based. In outline: as §3
Data set [23] concerns Rattus norvegicus. Kind of data set: Compound was tested for its activity in Ang II pressor test following intravenous administration; NE = No effect. It counts as functional, organism-based.

As to `CCCCC1=NC2(CCCC2)C(=O)N1Cc1ccc(-c2ccccc2S(=O)(=O)Nc2onc(C)c2C)c(CN2CCC(C)(C)C2=O)c1` [BMS-248360], in data set [1], the time of peak concentration (Tmax) was 0.7 h. For the same compound, the MRT in [2] was 5 h; in data set [7], 6.4 h. The figures for the half-life in data set [3] and in data set [15] were 3 h and 5.5 h, respectively. The same compound yielded a Cmax in data set [4] of 3.1 µM. The Vd in [5] stood at 1.4 L/kg. Besides, the ED50 in data set [6] was found to be 26 µmol/kg; in data set [9], 39 µmol/kg; in [10] it was 1.4 µmol/kg; in [11] it was 2.1 µmol/kg. Besides, the AUC is 19 µM·h in [8] and 50 µM·h in data set [13]. The bioavailability in [12] is 38%. The compound further registered a clearance in data set [14] of 3.8 mL/min/kg.

Turning to `CCCCC1=NC2(CCCC2)C(=O)N1Cc1ccc(-c2ccccc2-c2nnn[nH]2)cc1` [IRBESARTAN], the figures for the ED50 in [16] and in data set [9] were 0.3 µmol/kg and 16 µmol/kg, respectively. The same compound showed an inhibition constant Ki in data set [17] of 0.8 nM. Also, in data set [18], the outcome was inactive. Also, the NE entry in data set [19] was “inactive”.

Take `CCCc1cc(Cn2c(CC)nc3c(C)cc(C)nc32)ccc1OC(C(=O)NS(=O)(=O)c1ccc(C(C)C)cc1)c1ccc2c(c1)OCO2` (stereo not drawn): the IC50 in data set [20] came to 13 nM.

`CCCCC1=NC2(CCCC2)C(=O)N1Cc1ccc(-c2ccccc2S(=O)(=O)Nc2onc(C)c2C)cc1`: the Ki in data set [17] came out at 4.7 nM; in [21], 39 nM.

As for `Cc1noc(NS(=O)(=O)c2ccccc2-c2ccc(-c3ncco3)cc2)c1C`, the NE entry in data set [22] and in data set [23] was “inactive” each time. The Ki in [17] is greater than 10000 nM. Also, the 50% effective dose (ED50) in data set [6] was 10 µmol/kg; in data set [11] it was 0.9 µmol/kg.

Usually Tmax stands for the time at which the peak concentration occurs. By MRT is commonly meant a mean duration of stay, worked out from the concentration-time curve. For orientation: half-life means how long it takes for the measured level to halve. In general, Cmax refers to the peak of the concentration-time curve. Usually ED50 stands for the dose at which the effect has come halfway, by size or by number of responders. A low value points to an effect at a small dose. The AUC is the area under the concentration-time curve, a measure of exposure. In general, clearance refers to the rate of elimination divided by the concentration. Higher therefore signals a high capacity for elimination. In general, Ki refers to a measure of affinity in units of concentration, obtained from inhibition or displacement. A low value points to tighter binding. One may read the IC50 as the concentration at which inhibition is half-maximal.
